ChEMBL document CHEMBL4622841, “Structural modifications of indolinones bearing a pyrrole moiety and discovery of a multi-kinase inhibitor with potent antitumor activity” (Bioorg Med Chem, 2020)
One block for each compound: values may come before it.

Experiments:
[1] = target: Platelet-derived growth factor receptor beta (Homo sapiens, UniProt P09619); test: Inhibition of N-terminal GST-fused human PDGFRbeta cytoplasmic domain (557 to 1106 (end) residues) expressed in baculovirus expression system using FAM-labeled peptide and ATP as substrate preincubated for 10 mins followed by substrate addition measured after 1 hr by mobility shift assay
Platelet-derived growth factor receptor beta, sequence (P09619 whole entry, the tested form may be a part): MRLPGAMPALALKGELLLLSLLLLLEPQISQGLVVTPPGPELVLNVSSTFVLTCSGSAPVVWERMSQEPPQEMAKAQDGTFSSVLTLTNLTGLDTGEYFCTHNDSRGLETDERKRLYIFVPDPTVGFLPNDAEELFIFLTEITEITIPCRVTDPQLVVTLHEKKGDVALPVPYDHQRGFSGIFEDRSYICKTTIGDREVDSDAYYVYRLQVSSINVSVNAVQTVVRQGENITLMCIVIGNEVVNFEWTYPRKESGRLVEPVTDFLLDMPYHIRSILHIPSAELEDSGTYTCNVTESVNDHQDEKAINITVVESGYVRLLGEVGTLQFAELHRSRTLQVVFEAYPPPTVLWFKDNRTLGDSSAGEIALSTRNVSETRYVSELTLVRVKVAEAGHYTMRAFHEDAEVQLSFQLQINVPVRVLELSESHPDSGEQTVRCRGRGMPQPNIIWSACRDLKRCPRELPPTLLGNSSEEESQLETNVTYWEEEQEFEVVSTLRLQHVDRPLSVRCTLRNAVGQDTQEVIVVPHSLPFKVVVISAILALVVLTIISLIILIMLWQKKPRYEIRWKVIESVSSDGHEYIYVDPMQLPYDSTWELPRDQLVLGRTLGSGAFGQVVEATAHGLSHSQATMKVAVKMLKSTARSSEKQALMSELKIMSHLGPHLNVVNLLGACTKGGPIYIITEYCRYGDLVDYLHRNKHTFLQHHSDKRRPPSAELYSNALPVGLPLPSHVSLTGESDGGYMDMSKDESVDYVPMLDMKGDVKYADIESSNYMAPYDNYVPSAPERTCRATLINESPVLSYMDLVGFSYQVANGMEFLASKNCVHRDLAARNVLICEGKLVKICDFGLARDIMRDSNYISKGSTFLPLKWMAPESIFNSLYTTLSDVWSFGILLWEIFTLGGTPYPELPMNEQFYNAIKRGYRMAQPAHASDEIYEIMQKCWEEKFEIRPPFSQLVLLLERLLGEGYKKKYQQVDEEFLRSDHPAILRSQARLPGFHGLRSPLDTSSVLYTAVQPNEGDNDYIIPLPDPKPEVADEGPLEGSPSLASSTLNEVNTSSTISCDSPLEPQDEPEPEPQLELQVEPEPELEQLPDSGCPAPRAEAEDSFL

[2] = target: Vascular endothelial growth factor receptor 2 (Homo sapiens, UniProt P35968); test: Inhibition of N-terminal GST fused human VEGFR2 cytoplasmic domain (790 to 1356 (end) residues) expressed in baculovirus expression system using FAM-labeled peptide and ATP as substrate preincubated for 10 mins followed by substrate addition measured after 1 hr by mobility shift assay
Vascular endothelial growth factor receptor 2, sequence (P35968 whole entry, the tested form may be a part): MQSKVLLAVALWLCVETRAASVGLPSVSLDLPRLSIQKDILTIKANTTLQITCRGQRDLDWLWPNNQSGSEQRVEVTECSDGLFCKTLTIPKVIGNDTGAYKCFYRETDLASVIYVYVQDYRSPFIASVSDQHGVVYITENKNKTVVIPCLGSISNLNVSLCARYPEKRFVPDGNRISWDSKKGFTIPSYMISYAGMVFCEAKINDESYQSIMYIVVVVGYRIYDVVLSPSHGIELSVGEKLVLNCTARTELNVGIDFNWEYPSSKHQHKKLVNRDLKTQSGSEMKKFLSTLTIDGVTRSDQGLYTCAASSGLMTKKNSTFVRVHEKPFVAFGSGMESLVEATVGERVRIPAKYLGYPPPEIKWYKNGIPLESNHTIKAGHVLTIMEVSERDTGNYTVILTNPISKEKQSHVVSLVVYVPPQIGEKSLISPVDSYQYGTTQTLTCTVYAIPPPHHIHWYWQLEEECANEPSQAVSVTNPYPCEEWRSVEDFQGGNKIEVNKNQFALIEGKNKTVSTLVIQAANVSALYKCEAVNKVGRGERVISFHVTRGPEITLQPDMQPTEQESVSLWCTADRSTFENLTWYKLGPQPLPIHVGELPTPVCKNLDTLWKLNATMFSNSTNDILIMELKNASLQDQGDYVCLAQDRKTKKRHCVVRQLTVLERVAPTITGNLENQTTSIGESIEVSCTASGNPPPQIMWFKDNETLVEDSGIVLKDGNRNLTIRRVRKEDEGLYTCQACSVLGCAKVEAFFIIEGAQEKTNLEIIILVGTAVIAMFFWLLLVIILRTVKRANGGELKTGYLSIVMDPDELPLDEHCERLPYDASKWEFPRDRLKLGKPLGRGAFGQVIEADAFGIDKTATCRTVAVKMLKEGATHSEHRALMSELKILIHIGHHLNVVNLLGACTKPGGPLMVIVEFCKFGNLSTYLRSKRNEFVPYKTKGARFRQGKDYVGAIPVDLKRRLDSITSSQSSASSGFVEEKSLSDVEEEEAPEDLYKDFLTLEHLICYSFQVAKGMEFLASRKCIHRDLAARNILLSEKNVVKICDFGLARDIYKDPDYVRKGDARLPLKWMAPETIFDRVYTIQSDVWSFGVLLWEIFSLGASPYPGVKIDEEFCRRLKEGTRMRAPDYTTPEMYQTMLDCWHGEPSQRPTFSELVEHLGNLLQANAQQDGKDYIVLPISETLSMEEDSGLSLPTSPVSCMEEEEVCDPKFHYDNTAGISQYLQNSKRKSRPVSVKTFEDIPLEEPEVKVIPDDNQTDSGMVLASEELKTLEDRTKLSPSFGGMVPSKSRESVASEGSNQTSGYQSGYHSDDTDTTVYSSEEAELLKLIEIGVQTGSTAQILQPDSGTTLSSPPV

[3] = Inhibition of GST-tagged human recombinant VEGFR3 cytoplasmic domain (800 to 1297 residues) Q890H/V1128L/H1146R mutant expressed in baculovirus expression system using FAM-labeled peptide and ATP as substrate preincubated for 10 mins followed by substrate addition measured after 1 hr by mobility shift assay
[4] = target: Cyclin-dependent kinase 2 (Homo sapiens, UniProt P24941); test: Inhibition of CDK2 (unknown origin) using FAM-labeled peptide and ATP as substrate preincubated for 10 mins followed by substrate addition measured after 1 hr by mobility shift assay
HT-29 = test: Antitumor activity against human HT-29 cells xenografted in nu/nu mouse assessed as tumour growth inhibition at 100 mg/kg, po qd for 18 days and measured twice per week by vernier caliper method; type: functional; details: HT-29, po, 432 h, read-out: TGI
[5] = Toxicity in nu/nu mouse xenografted with human HT-29 cells assessed as effect on body weight at 100 mg/kg, po qd for 18 days; type: organism-based; details: in vivo, 432 h
Outline: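 Female nu/nu mice, 4–6 weeks old, implanted subcutaneously in the right flank with HT-29 cells (2×10⁶/mL). Once tumours reached 200 mm³, mice randomised to groups (n = 6) and dosed orally once daily at 100 mg/kg for 18 days. Body weight monitored during treatment. Results given as mean ± SD.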

[6] = Inhibition of N-terminal GST-tagged human recombinant PDGFRalpha D842I mutant expressed in baculovirus-infected Sf9 cells using FAM-labeled peptide and ATP as substrate preincubated for 10 mins followed by substrate addition measured after 1 hr by mobility shift assay
[7] = Half life in human liver microsomes; type: ADME, Microsome
[8] = Intrinsic clearance in human liver microsomes; type: ADME, Microsome; details: read-out: CLH
[9] = target: Tyrosine-protein kinase Lyn (Homo sapiens, UniProt P07948); test: Inhibition of LYN (unknown origin) using FAM-labeled peptide and ATP as substrate preincubated for 10 mins followed by substrate addition measured after 1 hr by mobility shift assay
Tyrosine-protein kinase Lyn, sequence (P07948 whole entry): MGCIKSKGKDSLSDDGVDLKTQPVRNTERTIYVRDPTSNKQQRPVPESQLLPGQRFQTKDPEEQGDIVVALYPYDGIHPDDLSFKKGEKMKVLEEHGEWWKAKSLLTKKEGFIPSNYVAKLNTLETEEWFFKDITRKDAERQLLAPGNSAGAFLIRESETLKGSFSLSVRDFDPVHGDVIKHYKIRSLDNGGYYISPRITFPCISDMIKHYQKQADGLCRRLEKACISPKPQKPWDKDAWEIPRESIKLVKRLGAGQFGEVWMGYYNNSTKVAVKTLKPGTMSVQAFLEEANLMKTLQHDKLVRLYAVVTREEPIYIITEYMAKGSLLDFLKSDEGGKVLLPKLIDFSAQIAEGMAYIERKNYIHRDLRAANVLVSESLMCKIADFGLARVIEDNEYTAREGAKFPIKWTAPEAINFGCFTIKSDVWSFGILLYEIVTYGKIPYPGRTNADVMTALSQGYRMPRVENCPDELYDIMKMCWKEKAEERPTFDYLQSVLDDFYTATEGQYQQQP

Compound: COC(=O)c1ccc2c(c1)NC(=O)/C2=C(\Nc1ccc(-n2cccc2CN2CCN(C)CC2)c(C)c1)c1ccccc1
IC50 [1]: 206 nM

Compound: COC(=O)c1ccc2c(c1)NC(=O)/C2=C(\Nc1ccc(-n2cccc2CN2CCN(C)CC2)cc1)c1ccccc1
IC50 [1]: 55 nM

Compound: COC(=O)c1ccc2c(c1)NC(=O)/C2=C(\Nc1cnc(-n2cccc2CN2CCN(C)CC2)c(C)c1)c1ccccc1
IC50 [1]: > 300 nM
IC50 [2]: > 1000 nM

Compound: COC(=O)c1ccc2c(c1)NC(=O)/C2=C(\Nc1cnc(-n2cccc2CN(C)C)c(C)c1)c1ccccc1
IC50 [1]: 71 nM
IC50 [2]: > 1000 nM

Compound: COC(=O)c1ccc2c(c1)NC(=O)/C2=C(\Nc1ccc(-n2cccc2CN2CCN(C)CC2)nc1)c1ccccc1
IC50 [1]: 114 nM

Compound: COC(=O)c1ccc2c(c1)NC(=O)/C2=C(\Nc1ccc(N(C)C(=O)CN2CCN(C)CC2)cc1)c1ccccc1 [NINTEDANIB]
IC50 [3]: 3 nM
IC50 [4]: > 1000 nM
inhibition in vivo at 100 mg/kg (HT-29): 44.3%
Activity [5]: Non-Toxic
IC50 [6]: 1.9 nM
half-life [7]: 27.4 min
CLint scaled [8]: 63.5 mL/min/kg
IC50 [9]: 55 nM

Compound: COC(=O)c1ccc2c(c1)NC(=O)/C2=C(\Nc1ccc(-n2c(C)ccc2CN2CCN(C)CC2)nc1)c1ccccc1
IC50 [1]: 123 nM

The remaining lines, values ahead:

IC50 [1]: 23.8 nM
Compound: CCN(CC)Cc1ccc(C)n1-c1ccc(N/C(=C2\C(=O)Nc3cc(C(=O)OC)ccc32)c2ccccc2)cc1

IC50 [1]: 45.3 nM
Compound: COC(=O)c1ccc2c(c1)NC(=O)/C2=C(\Nc1ccc(-n2c(C)ccc2CN(C)C)cc1)c1ccccc1

IC50 [1]: 26 nM
Compound: COC(=O)c1ccc2c(c1)NC(=O)/C2=C(\Nc1ccc(-n2cccc2CN(C)C)nc1)c1ccccc1

IC50 [1]: 31 nM
Compound: COC(=O)c1ccc2c(c1)NC(=O)/C2=C(\Nc1ccc(-n2cccc2CN(C)C)c(C)c1)c1ccccc1

IC50 [1]: 37 nM
Compound: COC(=O)c1ccc2c(c1)NC(=O)/C2=C(\Nc1ccc(-n2c(C)ccc2CN2CCOCC2)cc1)c1ccccc1

IC50 [1]: 32 nM
Compound: COC(=O)c1ccc2c(c1)NC(=O)/C2=C(\Nc1ccc(-n2c(C)ccc2CN(C)C)nc1)c1ccccc1

IC50 [1]: 11 nM
Compound: COC(=O)c1ccc2c(c1)NC(=O)/C2=C(\Nc1ccc(-n2cccc2CN(C)C)cc1)c1ccccc1
